Assay results from ChEMBL document CHEMBL1133771, “Synthesis and pharmacological evaluation of new pyrazolidine-3, 5-diones as AT(1) angiotensin II receptor antagonists” (J Med Chem, 2000).

How the values were obtained:
[1] = target: T1, Type-1 angiotensin II receptor (Homo sapiens, UniProt P30556); experiment: Binding affinity against AT1 in human hepatoma cell line, PLC-PRF-5
T1 sequence (P30556 whole entry): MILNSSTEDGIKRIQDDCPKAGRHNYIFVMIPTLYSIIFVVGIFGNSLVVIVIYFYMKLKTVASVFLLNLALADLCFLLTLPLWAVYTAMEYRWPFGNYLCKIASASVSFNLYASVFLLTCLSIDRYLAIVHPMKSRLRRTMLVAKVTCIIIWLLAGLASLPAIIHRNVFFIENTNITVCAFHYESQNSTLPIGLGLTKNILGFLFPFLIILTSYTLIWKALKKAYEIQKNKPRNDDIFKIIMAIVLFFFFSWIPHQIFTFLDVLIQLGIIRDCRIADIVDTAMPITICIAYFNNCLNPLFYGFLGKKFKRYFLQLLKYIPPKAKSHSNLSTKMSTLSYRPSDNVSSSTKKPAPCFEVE
Method in brief: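 Crude membranes from PLC-PRF human hepatoma cells were prepared by lysis in ice-cold Tris/HCl 50 mM, MgCl2 2 mM, pH 7.4, then spun at 30000g. 100 µg protein was incubated 1 h at 25 °C with 3 nM [3H]AII. Nonspecific binding was taken with 1 µM losartan. Compounds were tested at 10-10–10-5 M, with filtration and scintillation counting.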

[2] = target: T2, Angiotensin II receptor (Homo sapiens, UniProt P30556+P50052); experiment: (§1) In vitro antagonist activity, Inhibition of angiotensin II (50 nM) mediated increase in cytosolic [Ca2+] conc. in PLC-PRF-5 cells; assay type: functional, cell-based
T2 sequence (P30556 whole entry): T1 sequence (P30556 whole entry)
T2 sequence (P50052 whole entry): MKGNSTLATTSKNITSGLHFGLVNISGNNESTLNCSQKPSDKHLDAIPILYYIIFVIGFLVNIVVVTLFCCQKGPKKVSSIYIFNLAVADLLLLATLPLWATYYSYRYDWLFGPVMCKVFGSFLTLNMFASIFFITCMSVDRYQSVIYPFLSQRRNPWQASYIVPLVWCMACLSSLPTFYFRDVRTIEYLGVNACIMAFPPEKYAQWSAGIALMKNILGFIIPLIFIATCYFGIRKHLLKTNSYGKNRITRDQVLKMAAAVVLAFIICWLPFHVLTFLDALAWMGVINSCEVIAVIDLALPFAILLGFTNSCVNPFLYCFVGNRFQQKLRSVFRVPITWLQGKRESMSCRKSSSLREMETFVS
Method in brief: (§2)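 PLC-PRF-5 cells were preincubated with compound, then stimulated with 50 nM angiotensin II. The rise in intracellular cytosolic Ca2+ concentration was measured, and inhibition of that rise is given as IC50.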

[3] = as §1; assay type: functional, cell-based; settings: Homo sapiens; method in brief: as §2

Row | Ki [1] [nM] | IC50 [2] [nM] | IC50 [3] [nM] | SMILES
1 | 25 | 22 | – | CCCCN1C(=O)C2(CCCC2)C(=O)N1Cc1ccc(-c2ccccc2-c2nn[nH]n2)cc1
2 | 25 | 28 | – | CCCCCN1C(=O)C2(CCCC2)C(=O)N1Cc1ccc(-c2ccccc2S(=O)(=O)NC(=O)c2ccccc2)cc1
3 | 32 | 38 | – | CCCCN1C(=O)C2(CCCC2)C(=O)N1Cc1ccc(-c2ccccc2S(=O)(=O)NC(=O)NC2CCCCC2)cc1
4 | 3160 | – | – | CCCCN1C(=O)C2(CCCC2)C(=O)N1Cc1ccc(-c2ccccc2C(=O)O)cc1
5 | > 10000 | – | – | CCCCN1C(=O)C2(CCCC2)C(=O)N1Cc1ccc(-c2ccccc2S(=O)(=O)NC(C)(C)C)cc1
6 | 40 | 52 | – | CCCN1C(=O)C2(CCCC2)C(=O)N1Cc1ccc(-c2ccccc2S(=O)(=O)NC(=O)c2ccccc2)cc1
7 | 398 | – | – | CCCCN1C(=O)C2(CCCC2)C(=O)N1Cc1ccc(NC(=O)c2ccccc2C(=O)O)cc1
8 | 13 | 15 | – | CCCCC(=O)NS(=O)(=O)c1ccccc1-c1ccc(CN2C(=O)C3(CCCC3)C(=O)N2CCCC)cc1
9 | 42 | 26 | – | CCCCN1C(=O)C(C)(C)C(=O)N1Cc1ccc(-c2ccccc2S(=O)(=O)NC(=O)c2ccccc2)cc1
10 | 32 | – | 33 | CCCCN1C(=O)C(C)(CCCC)C(=O)N1Cc1ccc(-c2ccccc2S(=O)(=O)NC(=O)c2ccccc2)cc1 (configuration not stated)
11 | > 10000 | – | – | CCCCN1C(=O)C2(CCCC2)C(=O)N1Cc1ccc(C(=O)Nc2cccc(C(=O)O)c2)cc1

Further lines, the compound ahead of its results:

Row | SMILES | Ki [1] [nM] | IC50 [2] [nM] | IC50 [3] [nM]
12 | CCCCN1C(=O)C2(CCCC2)C(=O)N1Cc1ccc(-c2ccccc2S(N)(=O)=O)cc1 | > 10000 | – | –
13 | O=C1N(Cc2ccccc2)N(Cc2ccc(-c3ccccc3-c3nn[nH]n3)cc2)C(=O)C12CCCC2 | 402 | – | –
14 | CCCCN1C(=O)C2(CCCC2)C(=O)N1Cc1ccc(C(=O)Nc2ccccc2C(=O)O)cc1 | 2000 | – | –
15 | CCCCN1C(=O)C2(CCCC2)C(=O)N1Cc1ccc(-c2ccccc2)cc1 | > 10000 | – | –
16 | CCCCN1C(=O)C2(CCCC2)C(=O)N1Cc1ccc(-c2ccccc2S(=O)(=O)NC(=O)c2ccccc2)cc1 | 10 | 12 | –
17 | O=C1N(Cc2ccc(-c3ccccc3-c3nn[nH]n3)cc2)N(c2ccccc2)C(=O)C12CCCC2 | – | 89 | –
18 | Cc1ccc(N2C(=O)C3(CCCC3)C(=O)N2Cc2ccc(-c3ccccc3-c3nn[nH]n3)cc2)cc1 | 381 | – | –
19 | CCCCN1C(=O)C2(CCCC2)C(=O)N1Cc1ccc(-c2ccccc2C#N)cc1 | > 10000 | – | –
